Results on seven molecules are retold here after ChEMBL document CHEMBL3407441, “Design, synthesis and docking studies of novel thienopyrimidine derivatives bearing chromone moiety as mTOR/PI3Kα inhibitors” (Eur J Med Chem, 2015).

The target in test [1] is T1, Phosphatidylinositol 4,5-bisphosphate 3-kinase catalytic subunit alpha isoform (Homo sapiens, UniProt P42336). Put plainly: Inhibition of PI3K-alpha kinase (unknown origin) using L-alpha-phosphatidylinositol as substrate after 60 mins by luminescence assay.
Test [2] concerns the target T2, Serine/threonine-protein kinase mTOR (Homo sapiens, UniProt P42345). The test can be described thus: Inhibition of mTOR kinase (unknown origin) using ULight-4E-BP1 as substrate after 1 hr by TR-FRET assay. (TR-FRET usually uses a lanthanide donor and a delayed reading to cut background.)
A short description of test [3]: Cytotoxicity against human H460 cells after 72 hrs by MTT assay. It is filed as functional, cell-based. To be noted: NCI-H460, 72 h. The essentials: (§1)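 MTT assay on H460 and PC-3 cells grown in MEM with 10% FBS. MTT was added at […] and incubated with the cells for 4 h at 37 °C. Formazan was dissolved in DMSO and absorbance read at 492 nm against a 630 nm reference. Each compound was tested three times per cell line; IC50 values are averages of two determinations.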

A short description of test [4]: Cytotoxicity against human PC3 cells after 72 hrs by MTT assay. It is filed as functional, cell-based. The note with it: PC-3, 72 h. The gist of the method: as §1
In general terms: Tetrazolium assays rely on reduction of a dye to a coloured formazan, in cell work by metabolically active cells.

In test [5] the target is T1, Phosphatidylinositol 4,5-bisphosphate 3-kinase catalytic subunit alpha isoform. The test can be described thus: Inhibition of PI3K-alpha kinase (unknown origin) using ULight-4E-BP1 as substrate at 10 uM after 60 mins by luminescence assay. To be noted: in the assay text read “L-alpha-phosphatidylinositol” for “ULight-4E-BP1”. The gist of the method: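 Kinase-Glo luminescent assay with 10 nM PI3Kα protein and lipid substrate prepared in 3% octyl-glucoside. The reaction was started by adding ATP in reaction buffer and ran 60 min. It was stopped with Kinase-Glo buffer, then luminescence was read.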

The target in test [6] is T2, Serine/threonine-protein kinase mTOR. Put plainly: Ratio of (E)-4-((2-(4,6-dimorpholino-1,3,5-triazin-2-yl)hydrazono)methyl)-2,6-dimethoxyphenol IC50 to compound IC50 for mTOR kinase (unknown origin).
The nature of test [7]: Ratio of (E)-4-((2-(4,6-dimorpholino-1,3,5-triazin-2-yl)hydrazono)methyl)-2,6-dimethoxyphenol IC50 to compound IC50 for human H460 cells. It is filed as functional.
The target of test [8] is T1, Phosphatidylinositol 4,5-bisphosphate 3-kinase catalytic subunit alpha isoform. Put plainly: Ratio of (E)-4-((2-(4,6-dimorpholino-1,3,5-triazin-2-yl)hydrazono)methyl)-2,6-dimethoxyphenol IC50 to compound IC50 for PI3K-alpha kinase (unknown origin).
The subject of a further test is PC-3. Put plainly: Ratio of (E)-4-((2-(4,6-dimorpholino-1,3,5-triazin-2-yl)hydrazono)methyl)-2,6-dimethoxyphenol IC50 to compound IC50 for human PC3 cells. It counts as functional.

Molecules are shown by their SMILES.

T1 sequence (P42336 whole entry, canonical isoform): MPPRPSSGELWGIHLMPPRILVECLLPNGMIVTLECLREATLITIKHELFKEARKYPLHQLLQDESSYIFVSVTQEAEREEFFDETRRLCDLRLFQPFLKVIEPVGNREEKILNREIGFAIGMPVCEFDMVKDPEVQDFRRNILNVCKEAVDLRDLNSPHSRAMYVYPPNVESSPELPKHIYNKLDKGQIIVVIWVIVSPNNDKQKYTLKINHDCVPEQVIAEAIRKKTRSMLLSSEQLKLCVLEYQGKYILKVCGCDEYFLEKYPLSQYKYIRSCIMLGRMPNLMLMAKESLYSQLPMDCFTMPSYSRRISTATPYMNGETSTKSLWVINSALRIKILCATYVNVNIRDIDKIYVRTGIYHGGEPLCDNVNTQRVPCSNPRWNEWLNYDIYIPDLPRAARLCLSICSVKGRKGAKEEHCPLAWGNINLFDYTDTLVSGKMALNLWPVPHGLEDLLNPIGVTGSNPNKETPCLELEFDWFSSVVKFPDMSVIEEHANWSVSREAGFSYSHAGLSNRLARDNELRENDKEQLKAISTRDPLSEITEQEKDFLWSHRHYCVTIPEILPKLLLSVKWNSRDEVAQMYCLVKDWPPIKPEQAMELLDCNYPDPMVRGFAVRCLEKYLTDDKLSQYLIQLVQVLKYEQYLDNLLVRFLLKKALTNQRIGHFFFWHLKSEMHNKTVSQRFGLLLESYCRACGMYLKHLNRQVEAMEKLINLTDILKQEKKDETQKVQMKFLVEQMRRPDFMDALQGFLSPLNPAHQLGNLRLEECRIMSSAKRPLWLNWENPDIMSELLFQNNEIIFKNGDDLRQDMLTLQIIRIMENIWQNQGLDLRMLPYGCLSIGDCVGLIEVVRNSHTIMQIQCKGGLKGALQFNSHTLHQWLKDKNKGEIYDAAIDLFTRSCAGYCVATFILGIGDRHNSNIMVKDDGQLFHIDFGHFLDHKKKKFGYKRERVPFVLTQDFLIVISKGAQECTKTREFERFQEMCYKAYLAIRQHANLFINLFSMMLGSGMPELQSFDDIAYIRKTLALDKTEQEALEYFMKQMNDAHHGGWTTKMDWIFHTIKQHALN

As a reminder, the IC50 is the concentration that inhibits the measured activity by half. A high value points to a need for much substance. Turning to `COc1cc(/C=N/Nc2nc(N3CCOCC3)nc(N3CCOCC3)n2)cc(OC)c1O`, the IC50 in test [1] is greater than 10000 nM.

In turn, `Fc1cccc(Cn2cc(/C=N/Nc3nc(N4CCOCC4)c4sccc4n3)c3ccccc32)c1` showed an IC50 in [2] greater than 30000 nM.

For the molecule `N#Cc1cccc(Cn2cc(/C=N/Nc3nc(N4CCOCC4)nc(N4CCOCC4)n3)c3ccccc32)c1`, in test [2], half-maximal inhibition (IC50) was put at 16600 nM.

One may read the inhibition as the change of the read-out against control, counted positive when it falls. In the case of `O=c1c(/C=N/Nc2nc(N3CCOCC3)c3ccsc3n2)coc2ccc([N+](=O)[O-])cc12`, the IC50 in test [1] worked out at 1530 nM; in [3], 3240 nM; in [4] it was 1420 nM; in test [2], 920 nM. The molecule further gave an inhibition in [5] of 91.2%.

In the case of `O=C(O)c1ccc2occ(/C=N/Nc3nc(N4CCOCC4)c4sccc4n3)c(=O)c2c1`, the IC50 in test [1] was 1810 nM; in [4] it was 6260 nM; in test [2] it was 3310 nM. Besides, the inhibition in test [5] amounted to 95%.

For the molecule `O=C(O)c1ccc2occ(/C=N/Nc3nc(N4CCOCC4)c4ccsc4n3)c(=O)c2c1`, the Ratio IC50 in [6] was 8.6; in test [7], 7.9; in test [8] it was greater than 5; in the test on PC-3, 19.1. Further, the IC50 in test [1] stood at 2350 nM; in test [3], 1200 nM; in [4], 850 nM; in test [2], 160 nM. In test [5], this molecule showed an inhibition of 90.6%.

Regarding `O=c1c(/C=N/Nc2nc(N3CCOCC3)c3sccc3n2)coc2ccc([N+](=O)[O-])cc12`, the results for the IC50 in test [1], in test [4] and in test [2] were greater than 10000 nM, 6900 nM and 4620 nM, respectively. The inhibition in test [5] came out at 58.8%.
